Source: PubChem
Rows were chosen to be rich in hits. Some 3.7% of all compounds tested hit in one or more screens of this group.
KCNK9 inh – KCNK9 potassium channel inhibitors, primary screen, HEK293 cells, thallium flux | 310,000 compounds, 1.2% hits | AID 488922, 2010 | Potassium channel subfamily K member 9 (Homo sapiens), Q9NPC2 | B-score at 10 µM | FluxOR thallium flux fluorescence; stronger effect = lower value;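 active = ratio B-score over 3 SD below the library mean, with starting fluorescence within 5 SD of its mean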;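 note: negative B-score means less thallium flux so channel inhibition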
Target sequence (Q9NPC2 whole entry, looked up): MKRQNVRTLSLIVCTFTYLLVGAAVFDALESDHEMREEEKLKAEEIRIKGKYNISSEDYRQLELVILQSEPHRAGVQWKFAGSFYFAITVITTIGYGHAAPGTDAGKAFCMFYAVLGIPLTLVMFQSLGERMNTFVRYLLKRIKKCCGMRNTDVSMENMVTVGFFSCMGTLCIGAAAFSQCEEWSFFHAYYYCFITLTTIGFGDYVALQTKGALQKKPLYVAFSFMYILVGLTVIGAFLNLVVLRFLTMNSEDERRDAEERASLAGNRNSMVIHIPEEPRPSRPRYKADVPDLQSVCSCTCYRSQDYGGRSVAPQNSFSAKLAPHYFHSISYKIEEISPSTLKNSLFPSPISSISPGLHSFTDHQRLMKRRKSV
KCNK3 block – human KCNK3 channel inhibitors, primary screen, CHO cells, FluxOR thallium flux, B-score; B-score at 10 µM; 340,000 compounds, 0.84% hits; Potassium channel subfamily K member 3 (Homo sapiens), O14649; FluxOR fluorescence; stronger effect = lower value; AID 602410, 2012;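 active = B-score under library mean minus 4 SD, starting fluorescence ratio at most library mean plus 5 SD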;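 note: more negative B-score means stronger inhibition of thallium flux through KCNK3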
Kir21 block – inhibitors of mouse Kir2.1 inward-rectifier potassium channel | Inward rectifier potassium channel 2 (Mus musculus), P35561 | HEK293-Kir2.1, FluxOR thallium flux fluorescence; stronger effect = lower value | B-score at 10 µM | 310,000 compounds, 0.85% hits;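 active = fluorescence ratio B-score at or below minus 3 SD of library scores, with starting-brightness B-score within 2 SD, cut at about -4.2 in these data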;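 note: channel flux triggered by added potassium and thallium sulfate stimulus; B-score of peak minus minimum fluorescence over baseline after thallium stimulus; more negative B-score means stronger Kir2.1 block with less thallium influx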
KCNQ1 block – inhibitors of human KCNQ1 channel, primary screen, cell-based, thallium flux, high-throughput | Potassium voltage-gated channel subfamily KQT member 1 (Homo sapiens), P51787 | CHO-K1 KCNQ1, FluxOR thallium flux fluorescence; stronger effect = higher value | B-score at 10 µM | 310,000 compounds, 1.3% hits | AID 2642, 2010;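 active = compounds whose thallium flux B-score, printed positive for inhibition, exceeds three library SD while starting fluorescence stays within three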;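 note: channel opened by potassium depolarization with thallium stimulus after 20 min compound exposure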
KCNQ1 pot – potentiators or activators of KCNQ1 channel, primary screen, cell-based, thallium flux, high-throughput; B-score at 10 µM; 310,000 compounds, 0.35% hits; Potassium voltage-gated channel subfamily KQT member 1 (Homo sapiens), P51787; AID 2648, 2010; CHO-K1 KCNQ1, thallium flux FluxOR fluorescence; stronger effect = higher value;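 active = fluorescence ratio B-score, a plate-corrected score, at least three library SD, with initial intensity B-score within 5 SD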
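Assay system: CHO-K1 cells stably expressing KCNQ1. Medium: assay buffer for compound exposure, DMSO matched across wells. Timing: 37 °C overnight plating, 90-min dark dye load, 20-min compound pretreatment. Signal: kinetic FluxOR fluorescence, 10 s baseline plus 110 s post-stimulus.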
hERG protect – hERG rescue from dofetilide block, primary screen, cell-based, CHO-hERG, FluxOR thallium flux, dofetilide IC70; AID 1511, 2009; 310,000 compounds, 0.51% hits; activation (rescue from dofetilide block), less the hit threshold, % at 10 µM; dofetilide IC70 present;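 active = activation above the mean of controls blocked by dofetilide plus 5 SD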;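 note: thallium influx through hERG after potassium depolarization seen as dye fluorescence rise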
* marks the source's active call; other numbers are inactive results; i = inactive; · = not tested or not shown.

SMILES | KCNK9 inh | KCNK3 block | Kir21 block | KCNQ1 block | KCNQ1 pot | hERG protect
CCN(CC)c1ccc(/C=C2\C(=O)NC(=S)N(C)C2=O)o1 | i | i | -2.4 | 7* | i | -7
Nc1ccccc1C(=O)OCC(=O)N1CCc2ccccc21 | i | i | 0.07 | i | i | -3
Oc1ccc(-[n+]2c(-c3ccccc3)cc(-c3ccccc3)cc2-c2ccccc2)cc1 | -7.3* | i | -10* | 10* | i | -50
CN(C)c1ccc(-[n+]2c(-c3ccccc3)cc(-c3ccccc3)cc2-c2ccccc2)cc1 | i | -9* | -15* | 12* | i | -35
CCN(CC)c1ccc(/C=C2\C(=O)NC(=S)N(c3ccc(OC)cc3OC)C2=O)o1 | i | i | -7 | 6* | i | -23
CCCC[N+]12CCC(CC1)C(C(=O)c1cccs1)C2 (stereo not drawn) | i | i | -4.9* | i | i | -6
Cc1ccc(C(=O)N2CC2C)cc1 (stereo not drawn) | · | i | · | · | · | ·
CCn1c(O)c(C=Nc2ccc(N3CCOCC3)c(Br)c2)c(=O)n(CC)c1=S | i | i | 0.69 | i | i | -18
CN(C)CC#CCn1c2ccccc2c2ccccc21 | i | i | -5.6* | i | i | -7
CCCCCSc1cc(OC)c(CCNC)cc1OC | i | i | -8.9* | i | i | -6
O=[N+]([O-])c1ccccc1-c1cc(-c2ccccc2)cc(-c2ccccc2)[n+]1Cc1ccccc1Cl | -8* | · | -9.1* | 8* | i | -30
O=C1NC(=O)N(c2ccc3c(c2)OCO3)C(=O)/C1=C\c1ccc(-c2ccccc2C(=O)O)o1 | i | i | -0.18 | i | i | -2
COc1ccc2c(c1)/C(=C/c1cnc[nH]1)C(=O)N2 | i | i | 0.57 | i | 8* | 1
CCOc1ccccc1CN1C2CCC1CC(c1ccc(C)cc1)C2 (stereo not drawn) | i | i | -0.46 | 12* | i | -12
CN1C(=O)NC(=O)C(N=Nc2ccc(Cl)cc2)C1=O (stereo not drawn) | · | i | · | · | · | ·
C/C(=N\N1CCCCCC1)c1c(O)n(C)c(=O)n(C)c1=O | i | · | -0.35 | i | i | -7
Fc1ccc(C(OCCN2CCCC2)c2ccc(F)cc2)cc1 | i | i | -2.9 | i | i | -1
CC(C)c1ccc(C2NCc3ccccc3-n3cccc32)cc1 (stereo not drawn) | i | i | -0.19 | i | i | -10
CCCCn1c(=O)c(C(=O)Nc2cnccn2)c(O)c2ccccc21 | i | i | 0.03 | 9* | i | -40
O=[N+]([O-])c1ccc(N2CCNCC2)cc1NCc1ccco1 | i | i | -4.4* | i | i | -10
O=S(=O)(c1ccc(F)cc1)N1CCCC1c1cccnc1 (stereo not drawn) | i | i | -1.5 | i | i | -8
Cc1c(NS(=O)(=O)c2ccccc2)ccc([N+](=O)[O-])c1Cl | · | i | · | · | · | ·
CCC(=O)c1cn(Cc2ccccc2)c2ccccc12 | i | i | 0.01 | i | i | -21
Cn1cc(C(=O)OCC(=O)NC2CCCCC2)c2ccccc21 | · | i | · | · | · | ·
Cc1cccc(-n2c(C)nc3ccc(Cl)cc3c2=O)c1 | i | i | 0.05 | i | i | -6
SMILES | KCNK9 inh | KCNK3 block | Kir21 block | KCNQ1 block | KCNQ1 pot | hERG protect
CCNC(=S)NCCC1=c2ccccc2=N/C1=C\c1c(O)n(C)c(=O)n(C)c1=O | i | i | -1.6 | i | i | -15
Clc1ccccc1C1NCc2ccccc2-n2cccc21 (stereo not drawn) | i | i | -5.2* | i | i | -27
CCC1CCCCN1CC(=O)c1ccc(OC(F)F)cc1 (stereo not drawn) | i | i | -0.87 | i | i | -14
CCOC(=O)c1c(-n2c(C)cc(/C=C3/C(=O)NC(=O)N(CC)C3=O)c2C)sc2c1CCCC2 | i | i | -0.58 | i | i | -2
CC1(C)C2SCC(=O)N2CCN1CC(=O)NN (stereo not drawn) | i | i | -1.4 | i | i | -8
CCCCCn1c(=O)c(C(=O)Nc2ccccn2)c(O)c2ccccc21 | -7.4* | i | 0.24 | i | i | -4
c1ccc(-c2[nH]c(-c3ccccc3)[n+](CC3CO3)c2-c2ccccc2)cc1 (stereo not drawn) | i | i | -6.8* | i | i | -22
CCC(C)C1NC(=O)C(NC(=O)C(CC(C)C)N(C)C(=O)C2CCCN2C(=O)C(C)O)C(C)OC(=O)C(Cc2ccc(OC)cc2)N(C)C(=O)C2CCCN2C(=O)C(CC(C)C)NC(=O)[C@H](C)C(=O)[C@H](C(C)C)OC(=O)CC1O (stereo partly drawn) | · | i | · | · | · | ·
COc1ccccc1OCCCn1cc(C(C)=O)c2ccccc21 | i | i | -2.3 | i | i | -20
COc1ccc(-[n+]2c(-c3ccccc3)cc(-c3ccccc3)cc2-c2ccccc2)cc1 | -8.8* | · | -7.5* | 6* | i | -30
CC(=O)C1C2c3ccccc3O[C@@]1(C)N=c1s/c(=C/c3ccoc3)c(=O)n12 (stereo partly drawn) | i | i | -1 | 7* | i | -5
CN[C@@H]1C[C@@H](c2ccc(Cl)c(Cl)c2)c2ccccc21 | i | · | -11* | i | i | -19
CC[n+]1c(/C=C/C=C/c2ccc(N(C)C)cc2)sc2ccccc21 | -6.6* | -11* | -4 | i | i | -29
COc1ccc(CC(C)NCCC(c2ccccc2)c2ccccc2)cc1 (stereo not drawn) | i | i | -3.1 | 6* | i | -28
O=C1Nc2ccccc2/C1=C/c1cnc[nH]1 | i | i | -2 | i | i | -16
c1ccc(-c2ccc(-c3n(-c4ccccn4)c4ccccc4[n+]3-c3ccccn3)cc2)cc1 | i | i | -1.5 | 9* | i | -31
CN(C/N=C(\N)N[N+](=O)[O-])S(=O)(=O)c1ccccc1 | i | i | 0.47 | i | i | -7
COc1ccc(CN2CCCC(C(=O)c3ccccc3SC)C2)cc1O (stereo not drawn) | i | i | 0 | i | i | -20
CCCCCCCSc1cc(OC)c(CCNC)cc1OC | i | i | -9.8* | i | i | -14
